Results as given in publication PMC7031742 (Journal of Ginseng Research, 2018).
Several values for one entry are separate records, joined by “and”; a condition that tells them apart may be missing. Equal entries are not always repeated. Where two headings read alike, the source gives them in different places.

Tests used:
[1] = cited from earlier work
[2] = Pharmacokinetics of ginsenosides in human plasma after single or repeated; assay type: in vivo; conditions: for Accumulation factor: AUC of repeated administration divided by AUC of single administration; for Detection in human plasma samples: after oral ingestion of red ginseng extract, LC-MS/MS; for AUC / Cmax / MRT / Tmax / half-life: male, human, plasma, po, 3 pouches of red ginseng extract; for half-life: t1/2, single dose of red ginseng extract, human plasma
[3] = cited from earlier work; remark: listed apart in the source
[4] = Permeability of ginsenoside in Caco-2 cells; assay type: in vitro ADME; conditions: human; for Papp A→B at 1 h, 10 μM / Papp B→A at 1 h, 10 μM: Caco-2; for efflux ratio at 1 h, 10 μM: Caco-2, ER (efflux ratio), Caco-2, B to A / A to B
How it was run: (§1)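 Caco-2 cells (passage 41–43) grown in DMEM with 20% FBS, 1% nonessential amino acids, 4 mM L-glutamine and penicillin-streptomycin, then cultured 21 days on Transwell inserts. Test compound at 10 μM in HBSS was dosed for apical-to-basal and basal-to-apical transport over 1 h. Samples were quenched in methanol with berberine IS and analysed by LC-MS/MS. Papp = transport rate / (donor concentration × insert area).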

Caco-2 cells = assay: Permeability of ginsenoside in Caco-2 cells; assay type: in vitro ADME; conditions: for ER (efflux ratio): Caco-2, B to A / A to B; for Papp A to B: apical to basal; for Papp A to B / Papp B to A: 10 μM, 1 h; for Papp B to A: basal to apical
How it was run: as §1

| SMILES | Accumulation factor [2] | Detection in human plasma samples [2] | AUC [2] [µg·h/mL] | Cmax [2] [ng/mL] | MRT [2] [h] | Tmax [2] [h] | half-life [2] [h] | Papp A→B at 1 h, 10 μM [4] [nm/s] | Papp B→A at 1 h, 10 μM [4] [nm/s] | efflux ratio at 1 h, 10 μM [4] | Stability over the enzymatic and alkaline hydrolysis [1] | Bioavailability ([3]; ref Odani et al. [10]) [%] | Bioavailability ([3]; ref Xu et al. [11]) [%] | ER (efflux ratio) (Caco-2 cells) | Papp A to B (Caco-2 cells) | Papp B to A (Caco-2 cells) |
| --- | --- | --- | --- | --- | --- | --- | --- | --- | --- | --- | --- | --- | --- | --- | --- | --- |
| CC(C)=CCC[C@](C)(O[C@@H]1O[C@H](CO[C@@H]2O[C@H](CO)[C@@H](O)[C@H](O)[C@H]2O)[C@@H](O)[C@H](O)[C@H]1O)[C@H]1CC[C@]2(C)[C@@H]1[C@H](O)C[C@@H]1[C@@]3(C)CC[C@H](O[C@@H]4O[C@H](CO)[C@@H](O)[C@H](O)[C@H]4O[C@@H]4O[C@H](CO)[C@@H](O)[C@H](O)[C@H]4O)C(C)(C)[C@@H]3CC[C@]12C [Rb1] | 4.5–6.7 and 4.55 | detected | 0.0827 ± 0.0263 | 2.19 ± 0.73 | 26.8 ± 1.59 | 3.53 ± 1.25 | 35 ± 8.46 | 2.7 ± 0.3 | 3 ± 0.8 | < 2 | stable | 0.1 | 4.3 |  |  |  |
| CC(C)=CCC[C@](C)(O)[C@H]1CC[C@]2(C)[C@@H]1[C@H](O)C[C@@H]1[C@@]3(C)CC[C@H](O)C(C)(C)[C@@H]3[C@@H](O[C@@H]3O[C@H](CO)[C@@H](O)[C@H](O)[C@H]3O)C[C@]12C [Rh1] |  | could not be found |  |  |  |  |  |  |  |  |  |  |  | 6.27 | 0.22 ± 0.04 ☓10^−6 cm/s | 1.35 ± 0.14 ☓10^−6 cm/s |
| CC(C)=CCC[C@](C)(O[C@@H]1O[C@H](CO[C@@H]2O[C@@H](CO)[C@H](O)[C@H]2O)[C@@H](O)[C@H](O)[C@H]1O)[C@H]1CC[C@]2(C)[C@@H]1[C@H](O)C[C@@H]1[C@@]3(C)CC[C@H](O[C@@H]4O[C@H](CO)[C@@H](O)[C@H](O)[C@H]4O[C@@H]4O[C@H](CO)[C@@H](O)[C@H](O)[C@H]4O)C(C)(C)[C@@H]3CC[C@]12C [Rc] | 4.5–6.7 and 5.44 | detected | 0.0594 ± 0.0229 | 1.5 ± 0.63 | 27.4 ± 2.34 | 3.68 ± 1.7 | 35.6 ± 14.8 | 2.8 ± 0.9 | 3.3 ± 0.6 | < 2 | stable |  |  |  |  |  |
| CC(C)=CCC[C@](C)(O[C@@H]1O[C@H](CO[C@@H]2OC[C@H](O)[C@H](O)[C@H]2O)[C@@H](O)[C@H](O)[C@H]1O)[C@H]1CC[C@]2(C)[C@@H]1[C@H](O)C[C@@H]1[C@@]3(C)CC[C@H](O[C@@H]4O[C@H](CO)[C@@H](O)[C@H](O)[C@H]4O[C@@H]4O[C@H](CO)[C@@H](O)[C@H](O)[C@H]4O)C(C)(C)[C@@H]3CC[C@]12C [Rb2] | 4.5–6.7 and 6.73 | detected | 0.0471 ± 0.0164 | 1.26 ± 0.39 | 26.8 ± 1.74 | 3.87 ± 2.47 | 38.2 ± 20.3 | 2.8 ± 0.2 | 2.4 ± 0.5 |  | stable |  |  |  |  |  |

Now from value to molecule, other results behind:

| Accumulation factor [2] | Detection in human plasma samples [2] | AUC [2] [µg·h/mL] | Cmax [2] [ng/mL] | MRT [2] [h] | Tmax [2] [h] | half-life [2] [h] | Papp A→B at 1 h, 10 μM [4] [nm/s] | Papp B→A at 1 h, 10 μM [4] [nm/s] | efflux ratio at 1 h, 10 μM [4] | SMILES | Stability over the enzymatic and alkaline hydrolysis [1] | Bioavailability ([3]; ref Odani et al. [10]) [%] | Bioavailability ([3]; ref Xu et al. [11]) [%] | ER (efflux ratio) (Caco-2 cells) | Papp A to B (Caco-2 cells) | Papp B to A (Caco-2 cells) |
| --- | --- | --- | --- | --- | --- | --- | --- | --- | --- | --- | --- | --- | --- | --- | --- | --- |
| 4.5–6.7 and 4.49 | detected | 0.0226 ± 0.0183 | 0.7 ± 0.46 | 24.7 ± 2.23 | 4.87 ± 1.92 | 24 ± 15.3 | 2.2 ± 0.2 | 3.1 ± 0.4 | < 2 | CC(C)=CCC[C@](C)(O[C@@H]1O[C@H](CO)[C@@H](O)[C@H](O)[C@H]1O)[C@H]1CC[C@]2(C)[C@@H]1[C@H](O)C[C@@H]1[C@@]3(C)CC[C@H](O[C@@H]4O[C@H](CO)[C@@H](O)[C@H](O)[C@H]4O[C@@H]4O[C@H](CO)[C@@H](O)[C@H](O)[C@H]4O)C(C)(C)[C@@H]3CC[C@]12C [Rd] | stable |  |  |  |  |  |
|  | could not be found |  |  |  |  |  |  |  |  | CC(C)=CCC[C@](C)(O[C@@H]1O[C@H](CO)[C@@H](O)[C@H](O)[C@H]1O)[C@H]1CC[C@]2(C)[C@@H]1[C@H](O)C[C@@H]1[C@@]3(C)CC[C@H](O)C(C)(C)[C@@H]3[C@@H](O[C@@H]3O[C@H](CO)[C@@H](O)[C@H](O)[C@H]3O)C[C@]12C [Rg1] |  | 2 | 18.4 |  |  |  |
|  | absence |  |  |  |  |  |  |  |  | CC(C)=CCC[C@](C)(O)[C@H]1CC[C@]2(C)[C@@H]1[C@H](O)C[C@@H]1[C@@]3(C)CC[C@H](O[C@@H]4O[C@H](CO)[C@@H](O)[C@H](O)[C@H]4O[C@@H]4O[C@H](CO)[C@@H](O)[C@H](O)[C@H]4O)C(C)(C)[C@@H]3CC[C@]12C [Rg3] |  |  |  | 2.97 | 0.05 ± 0.01 ☓10^−6 cm/s | 0.14 ± 0.06 ☓10^−6 cm/s |
